Source: PubChem
hERG rescue = hERG rescue from dofetilide block, primary screen, cell-based, CHO-hERG, FluxOR thallium flux, dofetilide IC70 | dofetilide IC70 present | activation (rescue from dofetilide block), less the hit threshold, % at 10 µM | 310,000 tested, 0.51% active;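 active = activation above the mean of controls blocked by dofetilide plus 5 SD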;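 also: thallium influx through hERG after potassium depolarization seen as dye fluorescence rise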
KCNQ1 pot = potentiators or activators of KCNQ1 channel, primary screen, cell-based, thallium flux, high-throughput; AID 2648, 2010; 310,000 tested, 0.35% active; Potassium voltage-gated channel subfamily KQT member 1 (Homo sapiens), P51787; B-score at 10 µM; CHO-K1 KCNQ1, thallium flux FluxOR fluorescence; stronger effect = higher value;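 active = fluorescence ratio B-score, a plate-corrected score, at least three library SD, with initial intensity B-score within 5 SD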
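Schedule – 37 °C overnight plating, 90-min dark dye load, 20-min compound pretreatment · System – stable KCNQ1 CHO-K1 line · Probe or stimulus – thallium- and potassium-containing depolarizing buffer · Measured by – kinetic FluxOR fluorescence, 10 s baseline plus 110 s post-stimulus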
KCNK3 block = human KCNK3 channel inhibitors, primary screen, CHO cells, FluxOR thallium flux, B-score. Potassium channel subfamily K member 3 (Homo sapiens), O14649. FluxOR fluorescence; stronger effect = lower value. B-score at 10 µM. 340,000 tested, 0.84% active;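 active = B-score under library mean minus 4 SD, starting fluorescence ratio at most library mean plus 5 SD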;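 also: more negative B-score means stronger inhibition of thallium flux through KCNK3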
KCNQ1 block = inhibitors of human KCNQ1 channel, primary screen, cell-based, thallium flux, high-throughput. B-score at 10 µM. Potassium voltage-gated channel subfamily KQT member 1 (Homo sapiens), P51787. CHO-K1 KCNQ1, FluxOR thallium flux fluorescence; stronger effect = higher value. 310,000 tested, 1.3% active. AID 2642, 2010;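 active = compounds whose thallium flux B-score, printed positive for inhibition, exceeds three library SD while starting fluorescence stays within three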;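 also: channel opened by potassium depolarization with thallium stimulus after 20 min compound exposure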
KCNK9 inh = KCNK9 potassium channel inhibitors, primary screen, HEK293 cells, thallium flux. Potassium channel subfamily K member 9 (Homo sapiens), Q9NPC2. FluxOR thallium flux fluorescence; stronger effect = lower value. B-score at 10 µM. 310,000 tested, 1.2% active;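 active = ratio B-score over 3 SD below the library mean, with starting fluorescence within 5 SD of its mean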;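 also: negative B-score means less thallium flux so channel inhibition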
KCC2 mod = KCC2 cotransporter modulators, thallium flux, primary screen, cell-based, HEK293 KCC2, FluoZin-2 fluorescence, MLSMR; Solute carrier family 12 member 5 (Homo sapiens), Q9H2X9; KCC2 cells, thallium flux FluoZin-2 fluorescence; B-score of Tl+ flux slope (higher = more flux/activation; lower = inhibition) at 10 µM; 190,000 tested, 2.2% active;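 active = thallium flux slope and its plate-corrected score both differing from the plate sample mean at a set confidence after two filtering rounds, in either direction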;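 also: slope of fluorescence scaled to starting intensity during 10 to 20 s after thallium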
Large screens that a line does not name were inactive. Sampled rows, rich in hits. Any-hit rate of the full collection: about 4.1%.

CCOC(=O)C1(CCOc2ccccc2)CCN(Cc2nccn2CC)CC1	none
COC(=O)c1ccc(COC(=O)C23CC4CC(CC(O)(C4)C2)C3)o1	none
Cc1nn(C)c(Cl)c1C(=O)NC(C(=O)O)c1ccccc1 (centres undefined)	none (no result: KCC2 mod)
O=S(=O)(CCSc1ccccn1)c1nc2ccccc2s1	KCNQ1 block 6
NC(=O)C1=C[C@H](c2ccc(Br)cc2)C[C@H](OCc2ccc(CO)cc2)O1	none
COc1ccc(/C=C(/CC(=O)Nc2ccccc2)c2nc3ccccc3s2)cc1	none
O=C(COc1cccc2cccnc12)N/N=C/c1ccc(O)cc1	none
Cc1ccccc1-c1nc(CS(=O)(=O)CC(=O)NCc2ccc(F)cc2)c(C)o1	none (no result: KCC2 mod)
O=C(NC(=S)NNC(=O)c1cccs1)c1ccccc1	KCNQ1 block 6 (no result: KCC2 mod)
O=C(O)c1cccc(NS(=O)(=O)c2ccc3c(c2)OCCCO3)c1	none
COC(=O)c1nc2cc3c(cc2c(C)c1C(=O)OC)OCO3	none (no result: KCC2 mod)
NS(=O)(=O)c1ccc(CCNCc2cccs2)cc1	none
CC(=O)c1c(N2CCCC2)[nH]c(-c2ccccc2)nc1=S	hERG rescue 7.3, KCNQ1 pot 9, KCC2 mod 33
O=C(NCc1ccccc1Cl)c1cc(=O)[nH]c2ccccc12	none (no result: KCC2 mod)
O=C(Cc1ccc(Br)cc1)c1ccc(O)cc1O	KCNK9 inh -8.24
Cc1ccc(C(C)C)c(OCC(=O)OCC(=O)NC2CC2)c1	none (no result: hERG rescue, KCNQ1 pot, KCNQ1 block, KCNK9 inh, KCC2 mod)
O=C(Nc1ccc([N+](=O)[O-])cc1)Nc1ccc(Cl)cc1F	KCNQ1 block 14
Cn1c(SCC(=O)N2CCOCC2)nc2cccnc21	hERG rescue 4.8
O=C(c1cccs1)N1CCN(C23CC4CC(CC(C4)C2)C3)CC1	none (no result: KCC2 mod)
COC(=O)c1c(-c2ccccc2)noc1-c1ccccc1	none (no result: KCC2 mod)
O=C(CCc1ccc(O)c(O)c1)N/N=C/c1cc2c(cc1[N+](=O)[O-])OCO2	none (no result: KCC2 mod)
Cc1[nH]c(-c2ccccn2)nc(=S)c1Cl	hERG rescue 51.7, KCNQ1 pot 41, KCC2 mod 63.1
COc1ccc2[nH]cc(S(=O)(=O)c3ccc(C(C)C)cc3)c(=O)c2c1	none
Cc1ccccc1C(=O)NNC(=S)NC(=O)c1cccs1	none (no result: KCC2 mod)
O=C(/C=C\c1cn(-c2ccccc2)nc1-c1ccccc1)Nc1nccs1	KCNK9 inh -8
COc1ccc(CNC(=O)CCC(=O)Nc2nnc(C(F)(F)F)s2)cc1	none (no result: KCC2 mod)
COc1ccc(/C=N/NS(=O)(=O)c2ccc(C)cc2)cc1OC(=O)c1ccc(C)cc1	KCNQ1 block 6
COCCn1c(SCC(=O)Nc2ccccc2OC)nnc1-c1ccco1	none (no result: KCC2 mod)
O=C(CN1CCCC1)NC12CC3CC(CC(C3)C1)C2	none
O=C(c1cc(-c2ccccc2)on1)N1CCN(c2ccccc2)CC1	none (no result: KCC2 mod)
S=c1[nH]cnc2scc(-c3ccccc3)c12	hERG rescue 60, KCNQ1 pot 18, KCC2 mod 62
CC(C)c1nc2c(s1)CCc1onc(-c3cccc([N+](=O)[O-])c3)c1-2	KCNK9 inh -6.7 (no result: KCC2 mod)
CCOC(=O)Cc1csc(NC(=S)NC(=O)c2ccc(C)cc2)n1	KCC2 mod 55
c1ccc(NC2=NCCN2CC2CCCC2)cc1	hERG rescue 4.9 (no result: KCC2 mod)
CNC(=O)C(=O)NCC1OCCCN1S(=O)(=O)c1ccc(F)cc1C (centres undefined)	none (no result: KCC2 mod)
CSc1nc(Cl)c(Cc2ccc(OC(C)C)cc2)c(N2CCOCC2)n1	KCNQ1 block 7, KCNK9 inh -7.5 (no result: KCC2 mod)
CCOC(=O)c1c(-c2ccccc2)csc1NC(=O)C(C)NCc1ccco1 (centres undefined)	KCNQ1 block 7
CCOC(=O)c1ccc2nc(Nc3nc4ccc(F)cc4s3)sc2c1	none
CC(Oc1cccc(Cl)c1)C(=O)Nc1cc(S(=O)(=O)N2CCOCC2)ccc1N1CCCCC1 (centres undefined)	KCNQ1 block 7 (no result: KCC2 mod)
Cn1nc(-c2ccc(Cl)cc2)nc2c(=O)n(C)c(=O)nc1-2	KCNQ1 pot 9 (no result: KCNK3 block)
Cc1cc(NS(=O)(=O)c2ccc(NC(=O)Nc3cccc(C(F)(F)F)c3)cc2)no1	KCNQ1 block 6 (no result: KCC2 mod)
COc1ccc(C(=O)c2cnc3cc4c(cc3c2C)OCO4)cc1	KCNK9 inh -6.9 (no result: KCC2 mod)
CCc1cc2c(=O)n(Cc3ccco3)c(SCC(=O)N3CCCc4ccccc43)nc2s1	KCNQ1 block 6
COCCNC(=O)/C(C#N)=C1\N=C(NC(=O)c2cccs2)c2ccccc21	none (no result: KCC2 mod)
CC(=O)NS(=O)(=O)c1ccc(NC(=O)/C=C/c2cn(-c3ccccc3)nc2-c2ccccc2)cc1	none
Cn1c(C(=O)N2CCCC(C(=O)NCc3cccs3)C2)cc2sccc21 (centres undefined)	hERG rescue 6.0
O=C(C1=C[C@@H](c2ccc(C(F)(F)F)cc2)C[C@@H](OCCCCO)O1)N1CCN(Cc2ccccc2)CC1	none
CCOC(=O)C1(CCCc2ccccc2)CCN(C(=O)CSC)CC1	none (no result: KCC2 mod)
Cc1ccc(-c2nc3c(Cl)cc(Cl)cc3c(=O)n2O)cc1	hERG rescue 55, KCNQ1 pot 105 (no result: KCC2 mod)
CCCCOC(=O)c1cc(C)nc2ccc(Br)cc12	hERG rescue 6.5
CC(=O)c1c(N2CCN(Cc3ccccc3)CC2)[nH]c(-c2ccccc2)nc1=S	KCNQ1 pot 23, KCC2 mod 45
C=CCn1c(=O)c(C(=O)NCCc2ccccc2)c(O)c2ccccc21	KCNQ1 block 6
O=C(NC(=S)NC1CCCc2ccccc21)c1ccc(F)cc1 (centres undefined)	KCNQ1 pot 9 (no result: KCC2 mod)
Cc1ccc(C(C[N+](=O)[O-])c2c(N)n(C)c(=O)n(C)c2=O)cc1 (centres undefined)	none
COc1cccc(N=Nc2ccc3cccnc3c2O)c1	KCNQ1 pot 9 (no result: KCC2 mod)
Cc1cc([N+](=O)[O-])nn1CC(=O)N1CCN(Cc2ccccc2)CC1	none (no result: KCC2 mod)
N#Cc1c(Cl)nc(N/N=C/c2ccccc2)c(Cl)c1Cl	none
CN1C(=O)/C(=C/c2cc(N=Nc3ccccc3)ccc2O)SC1=S	KCNQ1 block 7 (no result: KCC2 mod)
CC(=O)Nc1ccc(Oc2ncccn2)cc1	none (no result: KCC2 mod)
